This is an account of results in ChEMBL document CHEMBL4350959, “Design and Identification of a Novel, Functionally Subtype Selective GABAA Positive Allosteric Modulator (PF-06372865)” (J Med Chem, 2019).

As a reminder, the logD is lipophilicity at a set pH, counting ionised and neutral species. As usually defined, the solubility is the concentration that dissolves in the medium under given conditions. A low value points to a poorly soluble substance.

Series [1] is described as follows: Lipophilicity, log D of the compound. It is filed as physicochemical. Particulars: octanol/water. The method, boiled down:
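LogD was either measured or calculated with an internal logD model.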

Series [2] in a line: Solubility of the compound at pH 6.5. It is filed as physicochemical. The note with it: buffer.
A short description of series [3]: Permeability in RRCK cells. It is filed as ADME, cell-based, Canis lupus familiaris, MDCKII-LE. The note with it: dog, MDCK; read-out: permeability. An outline of the steps:
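Transcellular permeability across Ralph Russ canine kidney (RRCK) cell monolayers, reported as x10^-6 cm/sec.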

Series [4] can be described thus: Volume of distribution at steady state in rat. It is filed as ADME. The note with it: in vivo, read-out: Vdss.
A short description of series [5]: Oral bioavailability in rat. The format is ADME, organism-based. Particulars: in vivo.
Series [6] is described as follows: Volume of distribution at steady state in dog. The format is ADME, Canis lupus familiaris. Particulars: in vivo, read-out: Vdss.
Series [7] in a line: Oral bioavailability in dog. It is filed as ADME, organism-based, Canis lupus familiaris. Particulars: in vivo.

In brackets after ≈: the same amount, converted by molar mass.

As for `CCn1cnc2c(-c3ccc(F)c(-c4cccc(C(=O)NC)c4)c3)cnnc21`, the logD in series [1] came to 2.8.

The compound `Cc1cc(-c2cc(-c3cnnc4c3ncn4C3CC3)ccc2F)ccn1` showed a logD in series [1] of 2.9. This logD and that of the compound before are within 0.2 log units of each other.

As for `CCn1cnc2c(-c3ccnc(OC)c3)cnnc21`, the logD in series [1] was determined as 1.5.

Compound `CCn1cnc2c(-c3ccc(F)c(-c4cccnc4)c3)cnnc21` returned a logD in series [1] of 2.6.

The compound `CC(C)n1cnc2c(-c3ccc(F)c(Oc4ccc(C#N)cn4)c3)cnnc21` registered a logD in series [1] of 2.7. This logD and that of the compound before are within 0.2 log units of each other.

The compound `CCn1cnc2c(-c3ccc(F)c(Oc4cnc(C#N)nc4)c3)cnnc21` gave a logD in series [1] of 2.

In series [1], `CCn1cnc2c(-c3ccnc(Oc4cccc(S(=O)(=O)CC)c4)c3)cnnc21` returned a logD of 1.6.

The compound `CCn1nnc2c(-c3ccc(F)c(-c4ccc(S(=O)(=O)CC)cc4)c3)cnnc21` came in with a logD in series [1] of 3.3.

Compound `CCn1cnc2c(-c3ccc(F)c(-c4cc(C(=O)NC)ccc4F)c3)cnnc21` gave a logD in series [1] of 3.

`CCn1cnc2c(-c3ccc(F)c(-c4ccc5c(c4)CN(C)C5=O)c3)cnnc21`: in series [1], the logD is 2.7.

`CCOc1cc(S(=O)(=O)CC)ccc1-c1cc(-c2cnnc3c2ncn3CC)ccc1F` had a logD in series [1] of 3.3.

In the case of `CCn1cnc2c(-c3ccc(F)c(-c4ccc(S(=O)(=O)CC)cc4F)c3)cnnc21`, the logD in series [1] stood at 2.6.

`CCn1cnc2c(-c3ccc(F)c(-c4ccc5c(c4)C(=O)N(C)C5)c3)cnnc21`: the logD in series [1] is 2.6.

Regarding `CCn1cnc2c(-c3ccnc(Oc4ccccc4)c3)cnnc21`, the logD in series [1] was 2.6.

`CCn1cnc2c(-c3ccc(F)c(-c4ccc(C(=O)N(C)C)cc4)c3)cnnc21` yielded a logD in series [1] of 2.5. This logD and that of the compound before are within 0.2 log units of each other.

In the case of `CCn1cnc2c(-c3ccc(F)c(Oc4ccnc(C)c4)c3)cnnc21`, in series [1], the logD came to 2.6.

Take `CCn1cnc2c(-c3ccc(F)c(-c4ccc(S(=O)(=O)C(C)C)cc4OC)c3)cnnc21`: the logD in series [1] is 3.

As for `CCn1cnc2c(-c3ccc(F)c(-c4ccc(S(=O)(=O)C5CC5)cc4OC)c3)cnnc21`, the logD in series [1] turned out to be 2.7.

On to `CCn1cnc2c(-c3ccc(F)c(-c4ccc(S(C)(=O)=O)cc4OC)c3)cnnc21`, for which the logD in series [1] turned out to be 2.5.

Compound `CCS(=O)(=O)c1ccc(-c2cc(-c3cnnc4c(OC)cnn34)ccc2F)cc1` gave a logD in series [1] of 2.8.

The compound `CCn1cnc2c(-c3ccc(F)c(-c4ccc(S(=O)(=O)CC)cc4Cl)c3)cnnc21` returned a logD in series [1] of 3.2.

Compound `CCn1cnc2c(-c3ccc(F)c(-c4ccc(S(=O)(=O)CC)cc4OC)c3)cnnc21` [DARIGABAT] had a logD in series [1] of 2.7. Moreover, in series [2], the solubility is 95 µM (≈ 41.8 µg/mL). For the same compound, the Papp in series [3] is 17 ×10⁻⁶ cm/s. For the same compound, the figures for the Vd in series [4] and in series [6] were 2.1 L/kg and 3.4 L/kg, respectively. Besides, the bioavailability turned out to be 99% in series [5] and 130% in series [7].

As for `N#Cc1ccc(Oc2cc(-c3cnnc4c3ncn4C3CC3)ccc2F)nc1`, the logD in series [1] came to 2.3.

In the case of `CCn1cnc2c(-c3ccc(F)c(Oc4ccc(C#N)cn4)c3)cnnc21`, in series [1], the logD came to 2.3.

As to `CC(=O)N1CC(Oc2cc(-c3cnnc4c3ncn4C(C)C)ccc2F)C1`, in series [1], the logD came out at 1.6.

In turn, `CCn1cnc2c(-c3ccc(Cl)c(-c4ccc(S(=O)(=O)CC)cc4OC)c3)cnnc21` registered a logD in series [1] of 3.1.

`CCc1cnn2c(-c3ccc(F)c(-c4ccc(S(=O)(=O)CC)cc4)c3)cnnc12` had a logD in series [1] of 3.5.

In turn, `CCn1cnc2c(-c3ccc(F)c(-c4ccc(S(=O)(=O)CC)cc4)c3)cnnc21` came in with a logD in series [1] of 2.9.

`CCn1cnc2c(-c3ccc(F)c(OCc4ccccn4)c3)cnnc21` registered a logD in series [1] of 2.5.

In series [1], `CCn1cnc2c(-c3ccc(F)c(Oc4cccc(S(=O)(=O)CC)c4)c3)cnnc21` came in with a logD of 2.3.

As to `CCn1cnc2c(-c3ccc(F)c(-c4ccc(S(=O)(=O)C5COC5)cc4OC)c3)cnnc21`, the logD in series [1] came out at 2.2.

Compound `CCc1cnn2c(-c3ccc(F)c(-c4ccc(S(=O)(=O)CC)cc4)c3)ccnc12` had a logD in series [1] of 3.9.

As to `Cc1cc(-c2cc(-c3cnnc4c3ncn4C(C)C)ccc2F)ccn1`, the logD in series [1] turned out to be 3.1.

Turning to `CCn1cnc2c(-c3ccc(F)c(-c4cc5c(cc4OC)C(=O)N(C)C5)c3)cnnc21`, the logD in series [1] stood at 2.6. This compound also had a solubility in series [2] of 15 µM (≈ 6.26 µg/mL). Further, the Papp in series [3] worked out at 21 ×10⁻⁶ cm/s. Moreover, the Vd in series [4] stood at 0.55 L/kg; in series [6], 2.61 L/kg. In addition, the values for the bioavailability in series [5] and in series [7] were 76% and 43%, respectively.
